Results: ChEMBL document CHEMBL1155916, “Fluorinated phenylcyclopropylamines. Part 5: Effects of electron-withdrawing or -donating aryl substituents on the inhibition of monoamine oxidases A and B by 2-aryl-2-fluoro-cyclopropylamines” (Bioorg Med Chem, 2008)

What was measured:
[1] = target: T1, Amine oxidase [copper-containing] 3 (Rattus norvegicus, UniProt O08590); experiment: Inhibition of rat CAO
T1 sequence (O08590 whole entry): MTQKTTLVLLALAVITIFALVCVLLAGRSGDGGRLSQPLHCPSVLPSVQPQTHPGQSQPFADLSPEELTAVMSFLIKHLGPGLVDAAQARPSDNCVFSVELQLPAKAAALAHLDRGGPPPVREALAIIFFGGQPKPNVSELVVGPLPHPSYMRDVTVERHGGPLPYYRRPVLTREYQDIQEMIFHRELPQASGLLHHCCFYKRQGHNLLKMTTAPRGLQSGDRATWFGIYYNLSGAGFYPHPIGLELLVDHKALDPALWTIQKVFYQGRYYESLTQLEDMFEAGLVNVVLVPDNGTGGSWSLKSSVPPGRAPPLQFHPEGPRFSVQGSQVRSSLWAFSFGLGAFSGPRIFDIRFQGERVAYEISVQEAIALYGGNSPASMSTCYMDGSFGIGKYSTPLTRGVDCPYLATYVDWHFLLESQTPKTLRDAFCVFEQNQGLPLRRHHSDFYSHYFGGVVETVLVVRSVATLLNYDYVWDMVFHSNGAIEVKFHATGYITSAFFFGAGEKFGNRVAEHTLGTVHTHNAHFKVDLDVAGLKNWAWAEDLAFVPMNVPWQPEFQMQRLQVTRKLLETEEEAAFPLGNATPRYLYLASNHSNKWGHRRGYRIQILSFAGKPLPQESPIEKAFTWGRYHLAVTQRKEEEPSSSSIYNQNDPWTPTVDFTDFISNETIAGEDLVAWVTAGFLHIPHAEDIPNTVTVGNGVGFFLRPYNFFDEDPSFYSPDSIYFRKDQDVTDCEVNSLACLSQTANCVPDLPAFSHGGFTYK

Homo sapiens [2] = species on record: Homo sapiens; experiment: Selectivity for human recombinant MAOA over human recombinant MAOB
[3] = target: T2, Amine oxidase [flavin-containing] A (Homo sapiens, UniProt P21397); experiment: Inhibition of human recombinant MAOA
T2 sequence (P21397 whole entry): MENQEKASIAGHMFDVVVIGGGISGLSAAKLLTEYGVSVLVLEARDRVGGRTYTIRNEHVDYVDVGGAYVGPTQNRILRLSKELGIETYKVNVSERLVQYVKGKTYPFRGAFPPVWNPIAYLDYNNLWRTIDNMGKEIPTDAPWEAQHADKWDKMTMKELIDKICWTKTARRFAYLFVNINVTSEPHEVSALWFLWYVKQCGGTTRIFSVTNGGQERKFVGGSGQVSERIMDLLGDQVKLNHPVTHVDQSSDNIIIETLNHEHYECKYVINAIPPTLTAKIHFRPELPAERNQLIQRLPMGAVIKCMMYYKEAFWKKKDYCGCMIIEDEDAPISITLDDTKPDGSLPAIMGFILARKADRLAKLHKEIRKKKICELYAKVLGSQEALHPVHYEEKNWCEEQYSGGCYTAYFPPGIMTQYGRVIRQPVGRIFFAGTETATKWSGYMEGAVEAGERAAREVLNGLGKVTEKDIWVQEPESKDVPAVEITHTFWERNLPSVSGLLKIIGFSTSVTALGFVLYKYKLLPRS
In short: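 Recombinant human mitochondrial MAO A, desalted into 50 mM K phosphate pH 7.2 with 0.8% octyl-glucoside. Enzyme (4.4 µg) preincubated 10 min at 10 °C with varying inhibitor concentrations (DMSO) in substrate-free mix: 50 mM K phosphate pH 7.2, 0.5% reduced Triton X-100, 6% DMSO.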

[4] = Inhibition of tyramine oxidase
[5] = target: T3, Amine oxidase [flavin-containing] B (Homo sapiens, UniProt P27338); experiment: Inhibition of human recombinant MAOB
T3 sequence (P27338 whole entry): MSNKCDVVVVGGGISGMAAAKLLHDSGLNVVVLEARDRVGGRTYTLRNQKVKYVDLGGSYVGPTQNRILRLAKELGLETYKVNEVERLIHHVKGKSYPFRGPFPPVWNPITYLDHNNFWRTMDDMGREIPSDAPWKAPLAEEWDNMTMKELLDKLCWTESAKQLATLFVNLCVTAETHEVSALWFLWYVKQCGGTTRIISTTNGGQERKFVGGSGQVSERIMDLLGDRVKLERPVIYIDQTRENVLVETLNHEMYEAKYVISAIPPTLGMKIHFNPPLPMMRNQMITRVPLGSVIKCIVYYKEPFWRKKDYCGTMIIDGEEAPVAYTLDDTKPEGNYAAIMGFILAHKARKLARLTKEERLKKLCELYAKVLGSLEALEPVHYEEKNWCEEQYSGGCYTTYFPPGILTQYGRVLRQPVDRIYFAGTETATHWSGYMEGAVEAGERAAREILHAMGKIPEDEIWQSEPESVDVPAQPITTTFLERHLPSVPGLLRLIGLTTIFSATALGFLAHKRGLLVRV
In short: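 Recombinant human mitochondrial MAO B was gel-filtered into 50 mM K phosphate pH 7.2 with 0.8% octyl-glucoside. Enzyme (7.0 µg) was held 10 min at 10 °C with varying inhibitor concentrations (DMSO) in 0.1 M K phosphate pH 7.2, 6% DMSO, without substrate. The reaction was started with 1 mM benzylamine, and benzaldehyde formation was read at 250 nm at 25 °C.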

Homo sapiens [6] = species on record: Homo sapiens; experiment: Selectivity for human recombinant MAOB over human recombinant MAOA
[7] = Dissociation constant, pKa by titrimetric method; type: physicochemical
In short: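 Titration in 0.1 M KNO₃ at 21 °C.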

Homo sapiens [8] = species on record: Homo sapiens; experiment: Selectivity for human recombinant MAOA over human recombinant MAOB
[9] = Lipophilicity, log D at pH 7.4; type: physicochemical; conditions: buffer

| SMILES | IC50 ([3]; read-out: IC50) [µM] | IC50 [5] [µM] | Ratio IC50 (Homo sapiens [6]) | pKa [7] | Ratio IC50 (Homo sapiens [8]) | logD [9] | further results |
| --- | --- | --- | --- | --- | --- | --- | --- |
| COc1ccc(/C(=C\F)CN)cc1OC | – | – | – | – | – | – | IC50 [1]: 6 nM; Ratio Ki (Homo sapiens [2]): 100; Ki [3]: 231 µM |
| NC[C@@]1(c2ccccc2)C[C@@H]1F | 320 | – | – | – | – | – | IC50 [4]: 12 µM |
| N[C@]1(c2ccccc2)C[C@]1(F)c1ccccc1 (racemic) | 10 | 20 | 2 | 5.8 | – | – | – |
| N[C@@H]1C[C@]1(F)c1ccc(C(F)(F)F)cc1 (relative stereo) | 76 | 7.1 | – | 6.6 | 10.7 | 3.13 | – |
| N[C@@H]1C[C@]1(F)c1ccc(F)cc1 (relative stereo) | 270 | 10 | – | 6.88 | 27 | 2.14 | – |
| N[C@H]1C[C@]1(F)c1ccc(F)cc1 (relative stereo) | 3.6 | 4.9 | 1.4 | 7.31 | – | 1.6 | – |
| Cc1ccc([C@@]2(F)C[C@H]2N)cc1 (relative stereo) | 230 | 30 | – | 7.04 | 7.7 | – | – |
| N[C@H]1C[C@]1(F)c1ccccc1 (relative stereo) | 12 | 6.4 | – | – | 2 | 1.53 | – |
| N[C@@H]1C[C@]1(F)c1ccc(Cl)cc1 (relative stereo) | 89 | 4.8 | – | 6.81 | 18.5 | 2.66 | – |
| COc1ccc([C@@]2(F)C[C@@H]2N)cc1 (relative stereo) | 14 | 5.1 | – | 7.5 | 2.8 | – | – |
| N[C@H]1C[C@]1(F)c1ccc(Cl)cc1 (relative stereo) | 1.6 | 3.7 | 2.3 | 7.19 | – | 2.23 | – |
| N[C@@H]1C[C@@H]1c1ccccc1 (relative stereo) | – | – | – | 8.47 | – | 1.41 | – |
| N[C@H]1C[C@]1(F)c1ccc(C(F)(F)F)cc1 (relative stereo) | 0.8 | 5.4 | 6.8 | 7 | – | 2.66 | – |
| Cc1ccc([C@@]2(F)C[C@@H]2N)cc1 (relative stereo) | 13 | 13 | 1 | 7.41 | – | 1.83 | – |
| COc1ccc([C@@]2(F)C[C@H]2N)cc1 (relative stereo) | – | 18 | – | – | – | – | Activity ([3]; human): Not Active |
| COc1ccc([C@@]2(F)C[C@@H]2N)cc1OC (relative stereo) | 47 | 230 | 4.9 | 7.4 | – | 0.58 | – |
| COc1ccc([C@@]2(F)C[C@H]2N)cc1OC (relative stereo) | – | 470 | – | – | – | – | IC50 [3]: Not Active |
| N[C@@]1(c2ccccc2)C[C@@H]1F (relative stereo) | – | – | 100 | – | – | – | – |
| N[C@@H]1C[C@]1(F)c1ccccc1 (stereo in doubt) | 65 | 19 | – | – | 3.4 | 1.78 | – |
